Measured values: ChEMBL document CHEMBL5705905, “Pharmacological targeting of kinases MST1 and MST2 augments tissue repair and regeneration” (Sci Transl Med, 2016)

Key:
[1] = biological target: Inhibitor of nuclear factor kappa-B kinase subunit alpha (Homo sapiens) (UniProt O15111); assay: Inhibition of IKK-alpha (unknown origin) assessed as remaining activity at 1 uM by Kinome scan method relative to control
[2] = biological target: Tyrosine-protein kinase Srms (Homo sapiens) (UniProt Q9H3Y6); assay: Inhibition of SRMS (unknown origin) assessed as remaining activity at 1 uM by Kinome scan method relative to control
[3] = system: ALK tyrosine kinase receptor (Homo sapiens), Q9UM73 [L1196M]; assay: Inhibition of ALK L1196M mutant (unknown origin) assessed as remaining activity at 1 uM by Kinome scan method relative to control
Procedure, shortened: (§1)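 Active-site-dependent competition-binding (KINOMEscan) panel of 468 kinases, test compound at 1 μM (from a 10 mM DMSO stock). Read-out is ctrl% = (test signal − positive control signal)/(negative control signal − positive control signal) × 100. DMSO is the negative control (100%) and a control compound is the positive control (0%). Lower ctrl% means tighter binding.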

[4] = biological target: Mitogen-activated protein kinase kinase kinase 1 (Homo sapiens) (UniProt Q13233); assay: Inhibition of MAP3K1 (unknown origin) assessed as remaining activity at 1 uM by Kinome scan method relative to control
[5] = biological target: Dual specificity mitogen-activated protein kinase kinase 2 (Homo sapiens) (UniProt P36507); assay: Inhibition of MEK2 (unknown origin) assessed as remaining activity at 1 uM by Kinome scan method relative to control
Sequence of Dual specificity mitogen-activated protein kinase kinase 2 (Homo sapiens) (P36507 whole entry): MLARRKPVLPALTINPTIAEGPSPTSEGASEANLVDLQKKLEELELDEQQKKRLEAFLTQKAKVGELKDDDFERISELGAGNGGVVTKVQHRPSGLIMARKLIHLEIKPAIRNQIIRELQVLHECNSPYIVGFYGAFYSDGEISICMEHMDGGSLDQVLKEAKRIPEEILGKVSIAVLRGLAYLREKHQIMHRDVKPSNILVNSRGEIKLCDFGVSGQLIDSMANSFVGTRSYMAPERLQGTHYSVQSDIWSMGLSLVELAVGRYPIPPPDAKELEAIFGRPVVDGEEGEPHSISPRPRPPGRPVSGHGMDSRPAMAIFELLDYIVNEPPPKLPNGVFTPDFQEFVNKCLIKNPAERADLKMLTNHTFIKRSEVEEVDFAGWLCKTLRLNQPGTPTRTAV

[6] = biological target: Mitogen-activated protein kinase kinase kinase 12 (Homo sapiens) (UniProt Q12852); assay: Inhibition of DLK (unknown origin) assessed as remaining activity at 1 uM by Kinome scan method relative to control
[7] = biological target: Serine/threonine-protein kinase PAK 4 (Homo sapiens) (UniProt O96013); assay: Inhibition of PAK4 (unknown origin) assessed as remaining activity at 1 uM by Kinome scan method relative to control
[8] = biological target: Bone morphogenetic protein receptor type-1A (Homo sapiens) (UniProt P36894); assay: Inhibition of BMPR1A (unknown origin) assessed as remaining activity at 1 uM by Kinome scan method relative to control; procedure, shortened: as §1
Sequence of Bone morphogenetic protein receptor type-1A (Homo sapiens) (P36894 whole entry): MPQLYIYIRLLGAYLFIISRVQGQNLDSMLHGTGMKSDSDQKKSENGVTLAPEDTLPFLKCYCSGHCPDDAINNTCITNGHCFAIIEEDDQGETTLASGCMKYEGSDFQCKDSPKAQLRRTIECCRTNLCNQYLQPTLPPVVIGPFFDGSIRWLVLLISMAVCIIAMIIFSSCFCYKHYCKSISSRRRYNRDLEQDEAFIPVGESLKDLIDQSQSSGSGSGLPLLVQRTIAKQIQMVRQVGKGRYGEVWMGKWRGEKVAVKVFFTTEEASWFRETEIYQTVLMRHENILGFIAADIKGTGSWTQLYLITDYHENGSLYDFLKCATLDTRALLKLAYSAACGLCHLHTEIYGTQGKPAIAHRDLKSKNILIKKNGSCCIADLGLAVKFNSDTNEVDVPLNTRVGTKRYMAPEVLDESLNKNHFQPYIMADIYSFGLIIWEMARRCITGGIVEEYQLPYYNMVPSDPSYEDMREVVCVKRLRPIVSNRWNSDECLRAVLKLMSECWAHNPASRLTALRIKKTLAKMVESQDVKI

[9] = system: Mast/stem cell growth factor receptor Kit (Homo sapiens), P10721 [A829P]; assay: Inhibition of KIT A829P mutant (unknown origin) assessed as remaining activity at 1 uM by Kinome scan method relative to control
[10] = biological target: Ephrin type-A receptor 4 (Homo sapiens) (UniProt P54764); assay: Inhibition of EPHA4 (unknown origin) assessed as remaining activity at 1 uM by Kinome scan method relative to control
[11] = biological target: Serine/threonine-protein kinase TAO3 (Homo sapiens, UniProt Q9H2K8); assay: Inhibition of TAOK3 (unknown origin) in presence of ATP by enzymatic assay
[12] = biological target: Receptor-type tyrosine-protein kinase FLT3 (Homo sapiens) (UniProt P36888); assay: Inhibition of FLT3 (unknown origin) assessed as remaining activity at 1 uM by Kinome scan method relative to control
[13] = biological target: Serine/threonine-protein kinase PAK 6 (Homo sapiens) (UniProt Q9NQU5); assay: Inhibition of PAK6 (unknown origin) assessed as remaining activity at 1 uM by Kinome scan method relative to control
[14] = biological target: Tyrosine-protein kinase receptor Tie-1 (Homo sapiens) (UniProt P35590); assay: Inhibition of TIE1 (unknown origin) assessed as remaining activity at 1 uM by Kinome scan method relative to control
[15] = biological target: Testis-specific serine/threonine-protein kinase 3 (Homo sapiens) (UniProt Q96PN8); assay: Inhibition of TSSK3 (unknown origin) assessed as remaining activity at 1 uM by Kinome scan method relative to control
Sequence of Testis-specific serine/threonine-protein kinase 3 (Homo sapiens) (Q96PN8 whole entry): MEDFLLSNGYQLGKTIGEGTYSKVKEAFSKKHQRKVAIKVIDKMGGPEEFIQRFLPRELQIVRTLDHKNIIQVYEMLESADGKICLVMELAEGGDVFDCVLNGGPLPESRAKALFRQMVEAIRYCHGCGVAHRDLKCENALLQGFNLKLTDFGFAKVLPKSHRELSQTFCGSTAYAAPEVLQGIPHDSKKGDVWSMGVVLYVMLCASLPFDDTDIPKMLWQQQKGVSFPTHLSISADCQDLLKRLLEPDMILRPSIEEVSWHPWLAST

[16] = biological target: Homeodomain-interacting protein kinase 2 (Homo sapiens) (UniProt Q9H2X6); assay: Inhibition of HIPK2 (unknown origin) assessed as remaining activity at 1 uM by Kinome scan method relative to control
Sequence of Homeodomain-interacting protein kinase 2 (Homo sapiens) (Q9H2X6 whole entry, looked up): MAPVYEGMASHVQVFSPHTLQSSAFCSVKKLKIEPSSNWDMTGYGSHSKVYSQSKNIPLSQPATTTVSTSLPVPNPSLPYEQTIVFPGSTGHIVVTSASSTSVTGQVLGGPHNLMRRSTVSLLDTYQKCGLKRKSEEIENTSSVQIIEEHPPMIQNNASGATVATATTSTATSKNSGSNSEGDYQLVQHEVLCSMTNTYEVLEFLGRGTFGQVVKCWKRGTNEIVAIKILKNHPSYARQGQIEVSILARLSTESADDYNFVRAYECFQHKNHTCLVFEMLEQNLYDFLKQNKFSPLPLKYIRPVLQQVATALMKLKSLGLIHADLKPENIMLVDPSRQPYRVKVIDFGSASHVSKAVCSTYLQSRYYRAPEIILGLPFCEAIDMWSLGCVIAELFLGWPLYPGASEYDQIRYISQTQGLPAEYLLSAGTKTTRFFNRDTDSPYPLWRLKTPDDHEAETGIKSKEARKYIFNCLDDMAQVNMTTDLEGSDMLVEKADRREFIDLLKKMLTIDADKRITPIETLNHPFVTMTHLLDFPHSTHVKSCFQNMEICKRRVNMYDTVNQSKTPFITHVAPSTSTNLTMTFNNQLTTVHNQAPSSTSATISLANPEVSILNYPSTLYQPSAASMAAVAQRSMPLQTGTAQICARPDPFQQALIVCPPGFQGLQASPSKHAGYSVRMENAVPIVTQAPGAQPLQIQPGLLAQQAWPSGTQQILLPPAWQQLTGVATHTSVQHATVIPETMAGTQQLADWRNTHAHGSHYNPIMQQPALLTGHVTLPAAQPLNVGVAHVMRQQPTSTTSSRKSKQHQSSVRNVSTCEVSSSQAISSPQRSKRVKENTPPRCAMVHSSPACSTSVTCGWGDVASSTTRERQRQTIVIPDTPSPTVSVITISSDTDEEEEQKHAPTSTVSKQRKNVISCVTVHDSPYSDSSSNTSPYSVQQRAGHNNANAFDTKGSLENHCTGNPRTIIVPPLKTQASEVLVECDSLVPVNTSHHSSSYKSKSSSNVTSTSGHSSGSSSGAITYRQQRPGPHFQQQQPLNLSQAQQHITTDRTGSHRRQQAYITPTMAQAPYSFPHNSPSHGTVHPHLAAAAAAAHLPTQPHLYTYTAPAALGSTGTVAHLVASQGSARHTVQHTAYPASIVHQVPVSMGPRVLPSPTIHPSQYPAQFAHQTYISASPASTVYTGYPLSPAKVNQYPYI

[17] = biological target: Mitogen-activated protein kinase kinase kinase kinase 3 (Homo sapiens) (UniProt Q8IVH8); assay: Inhibition of MAP4K3 (unknown origin) assessed as remaining activity at 1 uM by Kinome scan method relative to control
Sequence of Mitogen-activated protein kinase kinase kinase kinase 3 (Homo sapiens) (Q8IVH8 whole entry): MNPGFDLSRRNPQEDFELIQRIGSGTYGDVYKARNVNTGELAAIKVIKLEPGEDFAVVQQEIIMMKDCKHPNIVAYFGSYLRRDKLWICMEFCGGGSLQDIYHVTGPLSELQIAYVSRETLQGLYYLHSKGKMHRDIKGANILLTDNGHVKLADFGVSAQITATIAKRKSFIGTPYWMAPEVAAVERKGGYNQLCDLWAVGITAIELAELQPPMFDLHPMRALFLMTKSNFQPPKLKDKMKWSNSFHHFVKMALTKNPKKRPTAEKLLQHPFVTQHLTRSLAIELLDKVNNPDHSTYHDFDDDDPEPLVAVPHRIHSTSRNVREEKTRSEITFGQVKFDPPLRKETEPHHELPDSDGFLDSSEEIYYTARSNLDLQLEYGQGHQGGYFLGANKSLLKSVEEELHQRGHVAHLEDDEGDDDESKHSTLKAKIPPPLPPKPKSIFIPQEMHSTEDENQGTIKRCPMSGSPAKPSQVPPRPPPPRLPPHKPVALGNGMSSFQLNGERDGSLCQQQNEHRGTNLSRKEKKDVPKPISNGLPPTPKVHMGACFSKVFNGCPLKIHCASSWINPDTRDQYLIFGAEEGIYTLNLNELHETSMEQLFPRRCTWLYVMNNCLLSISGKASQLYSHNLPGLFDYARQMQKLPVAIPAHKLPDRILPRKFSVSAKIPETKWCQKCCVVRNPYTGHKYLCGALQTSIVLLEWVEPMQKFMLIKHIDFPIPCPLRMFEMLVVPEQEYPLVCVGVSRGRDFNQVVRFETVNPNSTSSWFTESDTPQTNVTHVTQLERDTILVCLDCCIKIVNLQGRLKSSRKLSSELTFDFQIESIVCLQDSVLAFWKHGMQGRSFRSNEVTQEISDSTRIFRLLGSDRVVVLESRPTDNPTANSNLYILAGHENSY

[18] = biological target: Ephrin type-B receptor 3 (Homo sapiens) (UniProt P54753); assay: Inhibition of EPHB3 (unknown origin) assessed as remaining activity at 1 uM by Kinome scan method relative to control
[19] = biological target: Dual specificity tyrosine-phosphorylation-regulated kinase 1B (Homo sapiens) (UniProt Q9Y463); assay: Inhibition of DYRK1B (unknown origin) assessed as remaining activity at 1 uM by Kinome scan method relative to control
[20] = system: Mus musculus; assay: Protection against APAP induced liver injury in mouse assessed as cell death at 1 mg/kg, ip administered at 1.5 hrs in the presence of NAC relative to control; format: functional
[21] = biological target: Uncharacterized serine/threonine-protein kinase SBK3 (Homo sapiens) (UniProt P0C264); assay: Inhibition of SgK110 (unknown origin) assessed as remaining activity at 1 uM by Kinome scan method relative to control
[22] = biological target: Ephrin type-B receptor 1 (Homo sapiens) (UniProt P54762); assay: Inhibition of EPHB1 (unknown origin) assessed as remaining activity at 1 uM by Kinome scan method relative to control
[23] = biological target: Ribosomal protein S6 kinase alpha-5 (Homo sapiens) (UniProt O75582); assay: Inhibition of C-terminal kinase domain RPS6KA5 (unknown origin) assessed as remaining activity at 1 uM by Kinome scan method relative to control; procedure, shortened: as §1
[24] = biological target: Muscle, skeletal receptor tyrosine-protein kinase (Homo sapiens) (UniProt O15146); assay: Inhibition of MUSK (unknown origin) assessed as remaining activity at 1 uM by Kinome scan method relative to control
[25] = biological target: Death-associated protein kinase 1 (Homo sapiens) (UniProt P53355); assay: Inhibition of DAPK1 (unknown origin) assessed as remaining activity at 1 uM by Kinome scan method relative to control
Sequence of Death-associated protein kinase 1 (Homo sapiens) (P53355 whole entry, looked up): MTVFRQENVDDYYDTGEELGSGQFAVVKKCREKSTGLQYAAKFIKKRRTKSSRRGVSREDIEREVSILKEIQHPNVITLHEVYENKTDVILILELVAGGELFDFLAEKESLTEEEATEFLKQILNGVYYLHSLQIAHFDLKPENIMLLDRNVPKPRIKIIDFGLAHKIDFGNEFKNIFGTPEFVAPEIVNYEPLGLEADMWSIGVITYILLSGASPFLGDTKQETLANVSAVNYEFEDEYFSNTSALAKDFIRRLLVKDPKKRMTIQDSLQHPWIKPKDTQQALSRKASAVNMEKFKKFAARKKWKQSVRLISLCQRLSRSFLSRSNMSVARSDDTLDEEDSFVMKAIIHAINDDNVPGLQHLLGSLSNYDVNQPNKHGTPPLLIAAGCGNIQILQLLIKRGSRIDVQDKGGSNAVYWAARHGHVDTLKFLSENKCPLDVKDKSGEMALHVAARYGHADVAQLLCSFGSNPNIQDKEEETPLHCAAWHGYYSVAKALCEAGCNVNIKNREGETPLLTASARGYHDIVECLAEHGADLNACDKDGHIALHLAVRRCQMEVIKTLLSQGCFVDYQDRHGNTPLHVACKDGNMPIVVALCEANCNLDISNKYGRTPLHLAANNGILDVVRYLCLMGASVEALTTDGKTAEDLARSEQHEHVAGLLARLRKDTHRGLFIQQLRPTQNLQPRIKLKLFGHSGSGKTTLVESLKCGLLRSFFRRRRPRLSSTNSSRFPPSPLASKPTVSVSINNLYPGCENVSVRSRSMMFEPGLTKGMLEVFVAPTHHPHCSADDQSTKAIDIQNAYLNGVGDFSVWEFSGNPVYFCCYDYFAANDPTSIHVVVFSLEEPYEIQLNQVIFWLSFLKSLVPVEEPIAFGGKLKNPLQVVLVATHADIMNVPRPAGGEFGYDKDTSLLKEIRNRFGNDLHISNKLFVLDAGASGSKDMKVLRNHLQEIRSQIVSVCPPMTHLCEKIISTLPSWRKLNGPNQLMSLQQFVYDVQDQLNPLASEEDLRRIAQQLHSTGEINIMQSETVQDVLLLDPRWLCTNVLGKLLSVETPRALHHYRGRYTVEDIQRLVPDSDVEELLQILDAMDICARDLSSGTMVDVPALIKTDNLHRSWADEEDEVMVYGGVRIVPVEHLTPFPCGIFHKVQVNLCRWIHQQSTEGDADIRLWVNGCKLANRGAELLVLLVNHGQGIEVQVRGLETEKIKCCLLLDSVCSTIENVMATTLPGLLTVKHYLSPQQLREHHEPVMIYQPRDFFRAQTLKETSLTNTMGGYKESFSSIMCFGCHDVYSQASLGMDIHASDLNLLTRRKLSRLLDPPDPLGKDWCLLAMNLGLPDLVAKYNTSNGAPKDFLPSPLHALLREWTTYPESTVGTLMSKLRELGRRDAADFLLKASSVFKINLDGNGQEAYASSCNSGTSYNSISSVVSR
Procedure, shortened: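 Active-site-dependent competition-binding profiling (KINOMEscan) at 1 μM against a 468-kinase panel; compound supplied from a 10 mM DMSO stock. Read-out is ctrl% = (test signal − positive control signal)/(negative control signal − positive control signal) × 100. DMSO is the negative control (100%) and a control compound the positive control (0%). Lower ctrl% means tighter binding.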

[26] = biological target: Receptor-interacting serine/threonine-protein kinase 2 (Homo sapiens) (UniProt O43353); assay: Inhibition of RIPK2 (unknown origin) assessed as remaining activity at 1 uM by Kinome scan method relative to control
[27] = biological target: Activated CDC42 kinase 1 (Homo sapiens) (UniProt Q07912); assay: Inhibition of TNK2 (unknown origin) assessed as remaining activity at 1 uM by Kinome scan method relative to control
[28] = system: Receptor-type tyrosine-protein kinase FLT3 (Homo sapiens), P36888 [R834Q]; assay: Inhibition of FLT3 R834Q mutant (unknown origin) assessed as remaining activity at 1 uM by Kinome scan method relative to control
[29] = Inhibition of recombinant His-tagged full-length MST1 Y101F mutant (unknown origin) expressing in Escherichia coli assessed as MOB1 phosphorylation level incubated for 15 min by immunoblot analysis; set-up: species or system Homo sapiens

Molecule `CN1C(=O)c2sccc2N(C)c2nc(Nc3ccc(S(N)(=O)=O)cc3)ncc21` has an Activity [1] of 94%, an Activity [2] of 100% and an Activity [3] of 100%. It also gave an Activity [4] of 48%, an Activity [5] of 99% and an Activity [6] of 85%. The Activity [7] was 86%, the Activity [8] was 70% and the Activity [9] was 91%. For the same molecule, the Activity [10] was 100%, the IC50 [11] was 254 nM and the Activity [12] was 100%. For the same molecule, the Activity [13] was 100%, the Activity [14] was 100% and the Activity [15] was 93%. For the same molecule, the Activity [16] was 96%, the Activity [17] was 100% and the Activity [18] was 95%. The Activity [19] was 85%, the Activity [20] was 100% and the Activity [21] was 100%. It also gave an Activity [22] of 100%, an Activity [23] of 81% and an Activity [24] of 100%. It also gave an Activity [25] of 91%, an Activity [26] of 100% and an Activity [27] of 95%. For the same molecule, the Activity [28] was 91% and the IC50 [29] was 355 nM.
